Laboratory results: ChEMBL document CHEMBL2311435, “Development of 18F-labeled picolinamide probes for PET imaging of malignant melanoma” (J Med Chem, 2013)
One block for each compound: values may come before it.

Legend:
[1] = Drug uptake in tumor of C57BL/6 mouse xenografted with mouse B16F10 cells at 3.7 MBq, iv after 1 hr by PET imaging analysis; format: ADME, organism-based, Neoplasm, B16-F10; details: in vivo
Method in brief: (§1)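 Static small-animal PET at 0.5, 1 and 2 h after tail-vein injection of ~3.7 MBq (100 μCi) into B16F10-bearing C57BL/6 mice (n = 4 per probe). Isoflurane anesthesia, 5% induction and 2% maintenance in O2. Decay-corrected images. ROI-derived %ID/g assumes 1 g/ml density, without attenuation correction. Mean ± SD.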

Brain [2] = assay: Biodistribution in brain of C57BL/6 mouse xenografted with mouse B16F10 cells at 3.7 MBq, iv after 1 hr by gamma-scintillation counting analysis; format: ADME, organism-based, B16-F10; details: in vivo
Method in brief: (§2)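 1.0 × 10^6 B16F10 cells in PBS injected subcutaneously into the right shoulder of C57BL/6 mice, grown to 0.5 cm (~10 day). Tail-vein injection of about 3.7 MBq (100 μCi) 18F probe in PBS (0.1 M, pH 7.4). Killed at 1.0 or 2.0 h p.i. (n = 4 per group). Tissues excised, weighed and gamma-counted; uptake expressed as %ID/g, mean ± SD.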

Pancreas [3] = assay: Biodistribution in pancreas of C57BL/6 mouse xenografted with mouse B16F10 cells at 3.7 MBq, iv after 1 hr by gamma-scintillation counting analysis; format: ADME, organism-based, B16-F10; details: in vivo; method in brief: as §2
Heart [4] = assay: Biodistribution in heart of C57BL/6 mouse xenografted with mouse B16F10 cells at 3.7 MBq, iv after 1 hr by gamma-scintillation counting analysis; format: ADME, organism-based, B16-F10; details: in vivo; method in brief: as §2
Mus musculus [5] = assay: Biodistribution in lungs of C57BL/6 mouse xenografted with mouse B16F10 cells at 3.7 MBq, iv after 1 hr by gamma-scintillation counting analysis; format: ADME, organism-based, Lung, B16-F10; details: in vivo; method in brief: as §2
Nucleic Acid [6] = assay: Ratio of drug uptake in tumor to blood of C57BL/6 mouse xenografted with mouse B16F10 cells at 3.7 MBq, iv after 2 hrs by gamma-scintillation counting analysis; format: ADME, organism-based, B16-F10; details: tumour
Method in brief: (§3)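 Same subcutaneous B16F10 model and tail-vein dose of about 3.7 MBq (100 μCi), n = 4 per group. Dissection at 1 or 2 h p.i. Gamma-counter %ID/g of tumor divided by that of blood, lung, liver or muscle, given as mean ± SD.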

Bone [7] = assay: Biodistribution in bone of C57BL/6 mouse xenografted with mouse B16F10 cells at 3.7 MBq, iv after 2 hrs by gamma-scintillation counting analysis; format: ADME, organism-based, Bone element, B16-F10; details: in vivo; method in brief: as §2
Intestine [8] = assay: Biodistribution in intestine of C57BL/6 mouse xenografted with mouse B16F10 cells at 3.7 MBq, iv after 1 hr by gamma-scintillation counting analysis; format: ADME, organism-based, B16-F10; details: in vivo; method in brief: as §2
Zone of skin [9] = assay: Biodistribution in skin of C57BL/6 mouse xenografted with mouse B16F10 cells at 3.7 MBq, iv after 2 hrs by gamma-scintillation counting analysis; format: ADME, organism-based, B16-F10; details: in vivo; method in brief: as §2
Nucleic Acid [10] = assay: Ratio of drug uptake in tumor to lungs of C57BL/6 mouse xenografted with mouse B16F10 cells at 3.7 MBq, iv after 1 hr by gamma-scintillation counting analysis; format: ADME, organism-based, B16-F10; details: in vivo; method in brief: as §3
[11] = Drug uptake in tumor of C57BL/6 mouse xenografted with mouse B16F10 cells at 3.7 MBq, iv after 0.5 hrs by PET imaging analysis; format: ADME, organism-based, Neoplasm, B16-F10; details: in vivo; method in brief: as §1
Blood [12] = assay: Biodistribution in blood of C57BL/6 mouse xenografted with mouse B16F10 cells at 3.7 MBq, iv after 2 hrs by gamma-scintillation counting analysis; format: ADME, organism-based, B16-F10; details: in vivo; method in brief: as §2
Liver [13] = assay: Biodistribution in liver of C57BL/6 mouse xenografted with mouse B16F10 cells at 3.7 MBq, iv after 1 hr by gamma-scintillation counting analysis; format: ADME, organism-based, B16-F10; details: in vivo; method in brief: as §2
Blood [14] = assay: Biodistribution in blood of C57BL/6 mouse xenografted with mouse B16F10 cells at 3.7 MBq, iv after 1 hr by gamma-scintillation counting analysis; format: ADME, organism-based, B16-F10; details: in vivo; method in brief: as §2
Nucleic Acid [15] = assay: Ratio of drug uptake in tumor to muscle of C57BL/6 mouse xenografted with mouse B16F10 cells at 3.7 MBq, iv after 2 hrs by gamma-scintillation counting analysis; format: ADME, organism-based, B16-F10; details: in vivo; method in brief: as §3
Nucleic Acid [16] = assay: Ratio of drug uptake in tumor to lungs of C57BL/6 mouse xenografted with mouse B16F10 cells at 3.7 MBq, iv after 2 hrs by gamma-scintillation counting analysis; format: ADME, organism-based, B16-F10; details: in vivo; method in brief: as §3
Mus musculus [17] = assay: Biodistribution in eye of C57BL/6 mouse xenografted with mouse B16F10 cells at 3.7 MBq, iv after 1 hr by gamma-scintillation counting analysis; format: ADME, organism-based, B16-F10; details: in vivo; method in brief: as §2
Mus musculus [18] = assay: Biodistribution in eye of C57BL/6 mouse xenografted with mouse B16F10 cells at 3.7 MBq, iv after 2 hrs by gamma-scintillation counting analysis; format: ADME, organism-based, B16-F10; details: in vivo; method in brief: as §2
Spleen [19] = assay: Biodistribution in spleen of C57BL/6 mouse xenografted with mouse B16F10 cells at 3.7 MBq, iv after 1 hr by gamma-scintillation counting analysis; format: ADME, organism-based, B16-F10; details: in vivo; method in brief: as §2
Heart [20] = assay: Biodistribution in heart of C57BL/6 mouse xenografted with mouse B16F10 cells at 3.7 MBq, iv after 2 hrs by gamma-scintillation counting analysis; format: ADME, organism-based, B16-F10; details: in vivo; method in brief: as §2
Mus musculus [21] = assay: Biodistribution in tumor of C57BL/6 mouse xenografted with mouse B16F10 cells at 3.7 MBq, iv after 2 hrs by gamma-scintillation counting analysis; format: ADME, organism-based, Neoplasm, B16-F10; details: in vivo; method in brief: as §2
Pancreas [22] = assay: Biodistribution in pancreas of C57BL/6 mouse xenografted with mouse B16F10 cells at 3.7 MBq, iv after 2 hrs by gamma-scintillation counting analysis; format: ADME, organism-based, B16-F10; details: in vivo; method in brief: as §2
Nucleic Acid [23] = assay: Ratio of drug uptake in tumor to liver of C57BL/6 mouse xenografted with mouse B16F10 cells at 3.7 MBq, iv after 1 hr by gamma-scintillation counting analysis; format: ADME, organism-based, B16-F10; details: in vivo; method in brief: as §3
Mus musculus [24] = assay: Biodistribution in tumor of C57BL/6 mouse xenografted with mouse B16F10 cells at 3.7 MBq, iv after 1 hr by gamma-scintillation counting analysis; format: ADME, organism-based, Neoplasm, B16-F10; details: in vivo; method in brief: as §2
Nucleic Acid [25] = assay: Ratio of drug uptake in tumor to blood of C57BL/6 mouse xenografted with mouse B16F10 cells at 3.7 MBq, iv after 1 hr by gamma-scintillation counting analysis; format: ADME, organism-based, B16-F10; details: tumour; method in brief: as §3
Nucleic Acid [26] = assay: Ratio of drug uptake in tumor to muscle of C57BL/6 mouse xenografted with mouse B16F10 cells at 3.7 MBq, iv after 1 hr by gamma-scintillation counting analysis; format: ADME, organism-based, B16-F10; details: in vivo; method in brief: as §3
Mus musculus [27] = assay: Biodistribution in lungs of C57BL/6 mouse xenografted with mouse B16F10 cells at 3.7 MBq, iv after 2 hrs by gamma-scintillation counting analysis; format: ADME, organism-based, Lung, B16-F10; details: in vivo; method in brief: as §2
Spleen [28] = assay: Biodistribution in spleen of C57BL/6 mouse xenografted with mouse B16F10 cells at 3.7 MBq, iv after 2 hrs by gamma-scintillation counting analysis; format: ADME, organism-based, B16-F10; details: in vivo; method in brief: as §2
Kidney [29] = assay: Biodistribution in kidney of C57BL/6 mouse xenografted with mouse B16F10 cells at 3.7 MBq, iv after 1 hr by gamma-scintillation counting analysis; format: ADME, organism-based, B16-F10; details: in vivo; method in brief: as §2
Kidney [30] = assay: Biodistribution in kidney of C57BL/6 mouse xenografted with mouse B16F10 cells at 3.7 MBq, iv after 2 hrs by gamma-scintillation counting analysis; format: ADME, organism-based, B16-F10; details: in vivo; method in brief: as §2
Muscle tissue [31] = assay: Biodistribution in muscle of C57BL/6 mouse xenografted with mouse B16F10 cells at 3.7 MBq, iv after 1 hr by gamma-scintillation counting analysis; format: ADME, organism-based, B16-F10; details: in vivo; method in brief: as §2
Nucleic Acid [32] = assay: Ratio of drug uptake in tumor to liver of C57BL/6 mouse xenografted with mouse B16F10 cells at 3.7 MBq, iv after 2 hrs by gamma-scintillation counting analysis; format: ADME, organism-based, B16-F10; details: in vivo; method in brief: as §3
Liver [33] = assay: Biodistribution in liver of C57BL/6 mouse xenografted with mouse B16F10 cells at 3.7 MBq, iv after 2 hrs by gamma-scintillation counting analysis; format: ADME, organism-based, B16-F10; details: in vivo; method in brief: as §2
Stomach [34] = assay: Biodistribution in stomach of C57BL/6 mouse xenografted with mouse B16F10 cells at 3.7 MBq, iv after 2 hrs by gamma-scintillation counting analysis; format: ADME, organism-based, B16-F10; details: in vivo; method in brief: as §2
[35] = Drug uptake in tumor of C57BL/6 mouse xenografted with mouse B16F10 cells at 3.7 MBq, iv after 2 hrs by PET imaging analysis; format: ADME, organism-based, Neoplasm, B16-F10; details: in vivo; method in brief: as §1
Intestine [36] = assay: Biodistribution in intestine of C57BL/6 mouse xenografted with mouse B16F10 cells at 3.7 MBq, iv after 2 hrs by gamma-scintillation counting analysis; format: ADME, organism-based, B16-F10; details: in vivo; method in brief: as §2
Bone [37] = assay: Biodistribution in bone of C57BL/6 mouse xenografted with mouse B16F10 cells at 3.7 MBq, iv after 1 hr by gamma-scintillation counting analysis; format: ADME, organism-based, Bone element, B16-F10; details: in vivo; method in brief: as §2
Stomach [38] = assay: Biodistribution in stomach of C57BL/6 mouse xenografted with mouse B16F10 cells at 3.7 MBq, iv after 1 hr by gamma-scintillation counting analysis; format: ADME, organism-based, B16-F10; details: in vivo; method in brief: as §2
Zone of skin [39] = assay: Biodistribution in skin of C57BL/6 mouse xenografted with mouse B16F10 cells at 3.7 MBq, iv after 1 hr by gamma-scintillation counting analysis; format: ADME, organism-based, B16-F10; details: in vivo; method in brief: as §2
Muscle tissue [40] = assay: Biodistribution in muscle of C57BL/6 mouse xenografted with mouse B16F10 cells at 3.7 MBq, iv after 2 hrs by gamma-scintillation counting analysis; format: ADME, organism-based, B16-F10; details: in vivo; method in brief: as §2
Brain [41] = assay: Biodistribution in brain of C57BL/6 mouse xenografted with mouse B16F10 cells at 3.7 MBq, iv after 2 hrs by gamma-scintillation counting analysis; format: ADME, organism-based, B16-F10; details: in vivo; method in brief: as §2

Drug uptake [1]: 7.94 % ID/g
Drug uptake (Brain [2]): 1.56 % ID/g
Drug uptake (Pancreas [3]): 3.58 % ID/g
Drug uptake (Heart [4]): 1.54 % ID/g
Drug uptake (Mus musculus [5]): 1.52 % ID/g
Ratio (Nucleic Acid [6]): 39.2
Drug uptake (Bone [7]): 2.12 % ID/g
Drug uptake (Intestine [8]): 3.46 % ID/g
Drug uptake (Zone of skin [9]): 0.71 % ID/g
Ratio (Nucleic Acid [10]): 6.23
Drug uptake [11]: 7.54 % ID/g
Drug uptake (Blood [12]): 0.2 % ID/g
Drug uptake (Liver [13]): 4.47 % ID/g
Drug uptake (Blood [14]): 0.46 % ID/g
Ratio (Nucleic Acid [15]): 15.22
Ratio (Nucleic Acid [16]): 10.49
Drug uptake (Mus musculus [17]): 34 % ID/g
Drug uptake (Mus musculus [18]): 32.23 % ID/g
Drug uptake (Spleen [19]): 2.88 % ID/g
Drug uptake (Heart [20]): 0.4 % ID/g
Drug uptake (Mus musculus [21]): 9.29 % ID/g
Drug uptake (Pancreas [22]): 0.71 % ID/g
Ratio (Nucleic Acid [23]): 2.24
Drug uptake (Mus musculus [24]): 9.54 % ID/g
Ratio (Nucleic Acid [25]): 20.44
Ratio (Nucleic Acid [26]): 11.24
Drug uptake (Mus musculus [27]): 0.92 % ID/g
Drug uptake (Spleen [28]): 0.56 % ID/g
Drug uptake (Kidney [29]): 5.63 % ID/g
Drug uptake (Kidney [30]): 1.2 % ID/g
Drug uptake (Muscle tissue [31]): 1.11 % ID/g
Ratio (Nucleic Acid [32]): 7.26
Drug uptake (Liver [33]): 1.07 % ID/g
Drug uptake (Stomach [34]): 2.27 % ID/g
Drug uptake [35]: 8.47 % ID/g
Drug uptake (Intestine [36]): 0.89 % ID/g
Drug uptake (Bone [37]): 3.48 % ID/g
Drug uptake (Stomach [38]): 5.03 % ID/g
Drug uptake (Zone of skin [39]): 2.37 % ID/g
Drug uptake (Muscle tissue [40]): 0.52 % ID/g
Drug uptake (Brain [41]): 0.41 % ID/g
SMILES: CCN(CC)CCNC(=O)c1ccc([18F])nc1

Drug uptake (Mus musculus [21]): 5.94 % ID/g
SMILES: CCN(CC)CCNC(=O)c1ccc([18F])cc1
